Measurements taken from ChEMBL document CHEMBL3808289, “Discovery of a Selective Series of Inhibitors of Plasmodium falciparum HDACs” (ACS Med Chem Lett, 2016).
Activity calls are given as the source filed them. The rule behind the calls is not given here.

What was measured:
[1] = Intrinsic clearance in human liver microsomes at 1 uM by LC-MS/MS analysis; assay type: ADME; settings: read-out: CLH
[2] = Intrinsic clearance in CD1 mouse liver microsomes at 1 uM by LC-MS/MS analysis; assay type: ADME; settings: read-out: CLH
Plasmodium falciparum = assay: Antimalarial activity against Plasmodium falciparum 3D7 infected human erythrocytes assessed as parasite growth inhibition after 72 hrs by spectrophotometry; assay type: functional, organism-based; settings: 3D7, 72 h
Summary of the method: (§1)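 Cell-based read-outs (parasite growth in erythrocytes; class I HDAC activity in HeLa) were run with multiple repetitions of each assay to limit variability.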

[3] = Inhibition of class 1 histone deacetylase in human HeLa cells using FLUOR DE LYS as fluorescent substrate after 4 hrs by spectrophotometry; assay type: cell-based; summary of the method: as §1
Histone deacetylase 1 [4] = target: T1, Histone deacetylase 1 (Homo sapiens, UniProt Q13547); assay: Inhibition of recombinant human His-tagged HDAC1 expressed in insect cells preincubated for 10 mins followed by addition of FLUOR DE LYS as fluorescent substrate measured after 1 hr by spectrophotometry
T1 sequence (Q13547 whole entry): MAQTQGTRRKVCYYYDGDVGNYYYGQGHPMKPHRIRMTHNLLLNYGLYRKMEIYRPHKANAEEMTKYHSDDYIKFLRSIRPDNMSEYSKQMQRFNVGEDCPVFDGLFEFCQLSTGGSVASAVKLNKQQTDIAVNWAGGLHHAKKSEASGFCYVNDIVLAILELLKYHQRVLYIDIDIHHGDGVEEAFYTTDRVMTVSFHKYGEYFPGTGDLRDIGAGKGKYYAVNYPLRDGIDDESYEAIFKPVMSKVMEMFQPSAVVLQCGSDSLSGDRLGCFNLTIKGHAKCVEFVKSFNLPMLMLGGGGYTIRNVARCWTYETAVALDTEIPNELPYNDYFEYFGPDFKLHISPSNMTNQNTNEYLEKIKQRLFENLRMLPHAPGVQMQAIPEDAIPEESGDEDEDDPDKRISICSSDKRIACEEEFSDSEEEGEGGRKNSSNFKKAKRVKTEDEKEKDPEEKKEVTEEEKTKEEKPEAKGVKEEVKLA

[5] = Clearance in NMRI mouse plasma 2 mg/kg, iv by LC-MS/MS analysis; assay type: ADME, organism-based
[6] = Inhibition of HDAC1 in Plasmodium falciparum 3D7 infected in human erythrocytes assessed as histone H4 hyperacetylation at lysine8 residue by western blotting method; assay type: cell-based
Summary of the method: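 P. falciparum parasites inside erythrocytes were treated with increasing compound concentrations. Histone H4 lysine 8 acetylation was analysed, and the concentration giving hyperacetylation was expressed as an EC50.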

Histone deacetylase 1 [7] = target: T1, Histone deacetylase 1; assay: Inhibition of human HDAC1 at 5 uM
[8] = target: Histone deacetylase 2 (Homo sapiens) (UniProt Q92769); assay: Inhibition of human HDAC2 at 5 uM
Sequence of Histone deacetylase 2 (Homo sapiens) (Q92769 whole entry): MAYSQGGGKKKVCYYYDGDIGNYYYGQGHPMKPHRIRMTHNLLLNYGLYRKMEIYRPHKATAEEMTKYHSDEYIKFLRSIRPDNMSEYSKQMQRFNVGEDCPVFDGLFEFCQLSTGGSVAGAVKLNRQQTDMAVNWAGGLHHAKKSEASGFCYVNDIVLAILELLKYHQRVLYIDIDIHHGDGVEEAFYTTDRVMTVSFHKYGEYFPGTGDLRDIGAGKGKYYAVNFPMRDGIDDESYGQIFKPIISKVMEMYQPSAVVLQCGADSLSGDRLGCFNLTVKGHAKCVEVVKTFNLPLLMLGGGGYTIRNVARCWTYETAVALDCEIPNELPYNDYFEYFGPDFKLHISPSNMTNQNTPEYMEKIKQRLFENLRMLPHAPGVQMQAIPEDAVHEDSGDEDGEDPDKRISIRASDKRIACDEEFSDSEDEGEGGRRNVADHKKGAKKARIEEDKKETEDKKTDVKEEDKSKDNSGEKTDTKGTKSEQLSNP

Histone deacetylase 3 = Histone deacetylase 3 (Homo sapiens, UniProt O15379); assay: Inhibition of human HDAC3
Sequence of Histone deacetylase 3 (O15379 whole entry): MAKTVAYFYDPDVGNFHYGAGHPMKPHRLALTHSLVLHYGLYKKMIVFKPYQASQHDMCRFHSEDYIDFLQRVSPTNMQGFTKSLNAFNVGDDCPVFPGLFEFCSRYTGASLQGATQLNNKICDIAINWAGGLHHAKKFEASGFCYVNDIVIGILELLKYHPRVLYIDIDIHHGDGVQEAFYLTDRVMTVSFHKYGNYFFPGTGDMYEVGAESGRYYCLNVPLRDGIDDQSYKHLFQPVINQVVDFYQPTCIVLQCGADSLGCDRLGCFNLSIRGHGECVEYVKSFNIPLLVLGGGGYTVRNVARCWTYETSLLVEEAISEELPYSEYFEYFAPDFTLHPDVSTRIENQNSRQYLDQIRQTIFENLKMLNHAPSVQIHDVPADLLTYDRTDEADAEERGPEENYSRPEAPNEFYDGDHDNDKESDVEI
Summary of the method: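 HDAC3 was measured within a human HDAC enzyme panel (HDAC1–7 and 9), with concentrations tested up to 5 μM.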

[9] = target: Histone deacetylase 4 (Homo sapiens) (UniProt P56524); assay: Inhibition of human HDAC4 at 5 uM
Sequence of Histone deacetylase 4 (Homo sapiens) (P56524 whole entry): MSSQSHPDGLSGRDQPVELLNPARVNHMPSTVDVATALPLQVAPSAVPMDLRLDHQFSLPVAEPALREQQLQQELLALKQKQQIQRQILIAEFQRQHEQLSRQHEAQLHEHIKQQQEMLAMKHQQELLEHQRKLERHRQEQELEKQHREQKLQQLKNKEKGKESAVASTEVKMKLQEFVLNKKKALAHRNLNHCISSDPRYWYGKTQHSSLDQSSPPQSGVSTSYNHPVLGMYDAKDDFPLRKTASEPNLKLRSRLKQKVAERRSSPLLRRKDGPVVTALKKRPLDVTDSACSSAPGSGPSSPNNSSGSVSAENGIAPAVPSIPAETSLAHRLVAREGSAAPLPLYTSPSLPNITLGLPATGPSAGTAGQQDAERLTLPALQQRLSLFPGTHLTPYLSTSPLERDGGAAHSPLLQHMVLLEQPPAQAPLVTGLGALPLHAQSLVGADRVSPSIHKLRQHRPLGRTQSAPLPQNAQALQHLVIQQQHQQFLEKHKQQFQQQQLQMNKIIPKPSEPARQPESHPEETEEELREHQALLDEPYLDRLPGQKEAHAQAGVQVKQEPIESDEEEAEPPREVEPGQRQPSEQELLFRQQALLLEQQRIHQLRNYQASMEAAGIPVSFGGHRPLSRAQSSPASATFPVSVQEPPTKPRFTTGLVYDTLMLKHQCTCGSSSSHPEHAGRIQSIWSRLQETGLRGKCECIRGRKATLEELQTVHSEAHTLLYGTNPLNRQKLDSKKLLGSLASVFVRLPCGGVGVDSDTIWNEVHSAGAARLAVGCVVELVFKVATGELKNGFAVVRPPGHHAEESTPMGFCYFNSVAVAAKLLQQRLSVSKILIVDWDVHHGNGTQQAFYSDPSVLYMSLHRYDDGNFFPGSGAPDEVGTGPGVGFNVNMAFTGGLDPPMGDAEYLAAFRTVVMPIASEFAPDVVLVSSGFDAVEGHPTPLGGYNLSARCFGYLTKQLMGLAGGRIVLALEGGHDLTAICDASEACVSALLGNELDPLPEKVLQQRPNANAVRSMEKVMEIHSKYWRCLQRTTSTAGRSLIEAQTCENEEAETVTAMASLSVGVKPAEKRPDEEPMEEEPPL

[10] = target: Histone deacetylase 5 (Homo sapiens) (UniProt Q9UQL6); assay: Inhibition of human HDAC5 at 5 uM
Sequence of Histone deacetylase 5 (Homo sapiens) (Q9UQL6 whole entry): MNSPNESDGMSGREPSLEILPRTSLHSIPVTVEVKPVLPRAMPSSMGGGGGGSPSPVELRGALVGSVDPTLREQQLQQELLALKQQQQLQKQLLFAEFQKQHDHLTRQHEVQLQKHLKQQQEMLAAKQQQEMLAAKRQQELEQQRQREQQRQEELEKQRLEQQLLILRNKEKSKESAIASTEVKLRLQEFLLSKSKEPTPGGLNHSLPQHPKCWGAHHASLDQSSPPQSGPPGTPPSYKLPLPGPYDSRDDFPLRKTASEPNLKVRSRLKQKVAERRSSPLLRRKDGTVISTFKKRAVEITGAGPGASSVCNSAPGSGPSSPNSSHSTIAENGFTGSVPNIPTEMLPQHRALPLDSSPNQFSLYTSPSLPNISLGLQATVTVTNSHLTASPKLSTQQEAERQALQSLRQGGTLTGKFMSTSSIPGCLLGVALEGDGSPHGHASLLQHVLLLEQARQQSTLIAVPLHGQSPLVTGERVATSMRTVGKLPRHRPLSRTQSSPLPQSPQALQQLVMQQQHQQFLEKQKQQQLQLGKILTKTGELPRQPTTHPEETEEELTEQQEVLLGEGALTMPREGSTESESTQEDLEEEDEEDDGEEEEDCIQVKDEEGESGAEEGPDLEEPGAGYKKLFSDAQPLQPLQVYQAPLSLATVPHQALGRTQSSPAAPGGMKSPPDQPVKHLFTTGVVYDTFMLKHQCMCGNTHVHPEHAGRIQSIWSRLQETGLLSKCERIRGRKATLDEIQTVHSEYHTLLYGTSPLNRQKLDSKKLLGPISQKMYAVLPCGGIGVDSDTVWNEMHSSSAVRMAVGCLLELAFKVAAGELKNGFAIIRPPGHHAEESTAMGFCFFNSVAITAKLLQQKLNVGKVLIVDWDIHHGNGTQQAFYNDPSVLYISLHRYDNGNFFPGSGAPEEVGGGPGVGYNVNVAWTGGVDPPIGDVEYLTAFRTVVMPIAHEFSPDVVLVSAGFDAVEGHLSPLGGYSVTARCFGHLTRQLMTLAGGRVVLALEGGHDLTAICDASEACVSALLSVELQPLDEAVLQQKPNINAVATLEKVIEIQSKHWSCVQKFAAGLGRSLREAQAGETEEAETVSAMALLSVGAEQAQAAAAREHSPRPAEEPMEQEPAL

[11] = target: T2, Protein deacetylase HDAC6 (Homo sapiens) (UniProt Q9UBN7); assay: Inhibition of human HDAC6 at 5 uM
T2 sequence (whole entry): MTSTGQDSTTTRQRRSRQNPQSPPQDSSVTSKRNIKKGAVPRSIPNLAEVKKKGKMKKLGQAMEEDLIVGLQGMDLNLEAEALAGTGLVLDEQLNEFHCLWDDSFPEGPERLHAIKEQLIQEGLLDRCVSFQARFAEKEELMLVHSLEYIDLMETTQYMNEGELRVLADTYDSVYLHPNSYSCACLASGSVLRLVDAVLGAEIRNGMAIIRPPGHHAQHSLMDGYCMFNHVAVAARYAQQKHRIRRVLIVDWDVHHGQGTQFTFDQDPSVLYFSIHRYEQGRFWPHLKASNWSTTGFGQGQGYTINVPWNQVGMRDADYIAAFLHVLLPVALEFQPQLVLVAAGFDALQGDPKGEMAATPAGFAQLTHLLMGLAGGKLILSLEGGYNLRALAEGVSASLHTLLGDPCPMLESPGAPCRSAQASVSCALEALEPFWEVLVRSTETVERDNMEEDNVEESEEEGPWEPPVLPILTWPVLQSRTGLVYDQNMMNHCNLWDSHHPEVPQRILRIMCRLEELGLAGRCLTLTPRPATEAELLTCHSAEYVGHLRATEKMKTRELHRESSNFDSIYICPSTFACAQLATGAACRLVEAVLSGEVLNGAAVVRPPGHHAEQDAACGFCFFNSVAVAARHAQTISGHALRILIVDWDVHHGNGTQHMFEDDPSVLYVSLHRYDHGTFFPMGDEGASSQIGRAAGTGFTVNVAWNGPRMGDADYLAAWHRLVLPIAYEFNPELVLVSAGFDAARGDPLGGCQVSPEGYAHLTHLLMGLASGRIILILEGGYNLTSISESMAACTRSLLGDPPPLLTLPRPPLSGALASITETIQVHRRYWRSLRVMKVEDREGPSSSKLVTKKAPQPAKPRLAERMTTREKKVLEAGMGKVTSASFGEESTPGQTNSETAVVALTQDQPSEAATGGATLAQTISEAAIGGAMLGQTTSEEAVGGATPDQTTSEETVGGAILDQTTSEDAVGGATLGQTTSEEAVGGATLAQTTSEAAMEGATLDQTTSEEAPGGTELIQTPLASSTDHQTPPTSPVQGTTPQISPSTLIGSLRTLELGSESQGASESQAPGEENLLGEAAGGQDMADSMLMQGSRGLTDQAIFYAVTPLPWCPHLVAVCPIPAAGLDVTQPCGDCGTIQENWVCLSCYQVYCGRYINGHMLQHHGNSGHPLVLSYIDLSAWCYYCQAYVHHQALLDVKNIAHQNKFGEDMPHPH

[12] = target: T3, Histone deacetylase 7 (Homo sapiens) (UniProt Q8WUI4); assay: Inhibition of human HDAC7 at 5 uM
T3 sequence (whole entry): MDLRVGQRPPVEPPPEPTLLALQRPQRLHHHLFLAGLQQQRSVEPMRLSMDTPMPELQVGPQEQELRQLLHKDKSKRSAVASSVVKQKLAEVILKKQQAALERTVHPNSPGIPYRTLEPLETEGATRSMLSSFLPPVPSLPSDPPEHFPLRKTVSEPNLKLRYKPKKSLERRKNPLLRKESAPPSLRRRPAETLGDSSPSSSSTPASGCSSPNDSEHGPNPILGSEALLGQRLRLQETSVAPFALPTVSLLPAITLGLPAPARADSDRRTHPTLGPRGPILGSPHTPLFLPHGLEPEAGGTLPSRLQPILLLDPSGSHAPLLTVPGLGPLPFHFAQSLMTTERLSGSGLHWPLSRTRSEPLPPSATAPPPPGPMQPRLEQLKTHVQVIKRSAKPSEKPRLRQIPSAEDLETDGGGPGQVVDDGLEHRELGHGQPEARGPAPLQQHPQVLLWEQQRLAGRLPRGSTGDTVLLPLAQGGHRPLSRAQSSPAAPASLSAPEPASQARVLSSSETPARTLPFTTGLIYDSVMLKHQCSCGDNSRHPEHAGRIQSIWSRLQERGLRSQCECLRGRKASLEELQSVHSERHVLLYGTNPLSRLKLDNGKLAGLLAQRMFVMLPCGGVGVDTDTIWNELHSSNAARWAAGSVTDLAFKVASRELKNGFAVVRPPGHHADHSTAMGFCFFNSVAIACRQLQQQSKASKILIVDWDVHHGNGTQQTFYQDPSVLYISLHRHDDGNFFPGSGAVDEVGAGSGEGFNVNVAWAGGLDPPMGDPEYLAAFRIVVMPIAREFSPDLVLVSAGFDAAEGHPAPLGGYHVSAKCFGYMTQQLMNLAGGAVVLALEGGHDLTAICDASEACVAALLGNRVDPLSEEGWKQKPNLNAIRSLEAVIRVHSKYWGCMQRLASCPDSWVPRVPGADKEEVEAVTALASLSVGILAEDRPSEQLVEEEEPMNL

[13] = target: Histone deacetylase 9 (Homo sapiens) (UniProt Q9UKV0); assay: Inhibition of human HDAC9 at 5 uM
Sequence of Histone deacetylase 9 (Homo sapiens) (Q9UKV0 whole entry): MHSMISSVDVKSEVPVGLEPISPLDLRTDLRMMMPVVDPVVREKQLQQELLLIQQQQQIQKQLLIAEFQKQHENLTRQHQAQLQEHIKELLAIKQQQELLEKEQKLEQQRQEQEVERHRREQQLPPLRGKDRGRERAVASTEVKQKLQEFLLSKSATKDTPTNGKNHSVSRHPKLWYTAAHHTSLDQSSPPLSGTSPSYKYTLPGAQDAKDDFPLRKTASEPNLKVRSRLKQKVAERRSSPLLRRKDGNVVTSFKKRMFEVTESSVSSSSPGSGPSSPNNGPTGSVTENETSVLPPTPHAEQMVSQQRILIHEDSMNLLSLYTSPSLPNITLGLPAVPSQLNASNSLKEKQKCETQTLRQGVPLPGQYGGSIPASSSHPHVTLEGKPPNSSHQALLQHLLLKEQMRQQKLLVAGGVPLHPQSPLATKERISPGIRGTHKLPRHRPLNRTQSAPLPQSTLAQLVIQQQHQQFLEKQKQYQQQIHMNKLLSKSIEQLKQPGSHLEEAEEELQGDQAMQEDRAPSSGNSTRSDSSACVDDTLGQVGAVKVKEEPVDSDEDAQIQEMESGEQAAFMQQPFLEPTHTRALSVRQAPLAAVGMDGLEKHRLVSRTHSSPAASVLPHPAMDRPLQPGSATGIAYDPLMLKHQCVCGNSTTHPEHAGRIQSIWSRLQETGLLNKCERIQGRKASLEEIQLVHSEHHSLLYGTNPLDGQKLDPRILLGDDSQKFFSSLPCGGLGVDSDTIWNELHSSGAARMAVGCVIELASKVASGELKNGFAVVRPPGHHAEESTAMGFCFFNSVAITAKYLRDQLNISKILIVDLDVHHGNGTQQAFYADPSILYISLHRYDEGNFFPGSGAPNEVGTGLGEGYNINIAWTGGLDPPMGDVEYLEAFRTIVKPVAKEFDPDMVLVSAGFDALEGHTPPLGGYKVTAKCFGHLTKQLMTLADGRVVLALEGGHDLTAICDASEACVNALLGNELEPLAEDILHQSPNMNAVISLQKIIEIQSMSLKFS

[14] = Cytotoxicity against human HeLa cells assessed as cell viability after 72 hrs by CellTiter-Glo assay; assay type: cell-based
[15] = Cytotoxicity against human HUVEC cells assessed as cell viability after 72 hrs by CellTiter-Glo assay; assay type: cell-based
[16] = Intrinsic clearance in Han Wistar rat liver microsomes at 1 uM by LC-MS/MS analysis; assay type: ADME; settings: read-out: CLH

CNC(=O)CCCCC[C@H](NC(=O)c1cncs1)c1ncc(-c2ccc(-c3ccn[nH]3)cc2)[nH]1
microsomal CLint at 1 µM [1]: 19 µL/min/mg | microsomal CLint at 1 µM [2]: 12 µL/min/mg | EC50 (Plasmodium falciparum): 450 nM | IC50 [3]: 16600 nM | IC50 (Histone deacetylase 1 [4]): 1850 nM | clearance [5]: 247 mL/min/kg | EC50 [6]: 350 nM | inhibition (Histone deacetylase 1 [7]): inactive | inhibition [8]: inactive | IC50 (Histone deacetylase 3): 330 nM | inhibition [9]: inactive | inhibition [10]: inactive | inhibition [11]: inactive | inhibition [12]: inactive | inhibition [13]: inactive | CC50 at 72 h [14]: > 25000 nM | CC50 at 72 h [15]: > 25000 nM | microsomal CLint at 1 µM [16]: 27 µL/min/mg
